Assay results of several laboratories.
Lines come from different studies, so protocols differ.
Target: Cytochrome P450 2C19 (CYP2C19, Homo sapiens, UniProt P33261)
Read-out: enzyme activity
Mode: inhibitor

SMILES	test	test system	conditions	endpoint	value
C[C@@H](c1ccc2nccn2c1)n1nnc2ncc(-c3cnn(C)c3)nc21		human, liver microsomes	pH 7.4	IC50	100 µM
N=C(N)NCc1ccc(NC(=O)C23CCC(C(=O)Nc4ccc(C5=CCN(C(=N)N)CC5)cc4)(CC2)CC3)cc1		liver microsomes	10 µM	inhibition	28.6%
C=CC(=O)Nc1cc(Nc2nccc(Nc3cc(Cl)c(F)cc3C(C)(C)O)n2)c(OC)cc1N1CC[C@@H](N(C)C)C1		human, liver microsomes	10 µM	inhibition	< 20%
CCN(Cc1cnc2nc(N)nc(N)c2n1)c1ccc(C(=O)N2CCC(C(=O)OC)CC2)cc1	luciferase		10 µM	inhibition	-11.1%
O=C(Nc1c2c(cc3c1CCC3)CCC2)NS(=O)(=O)/C=C/c1nccs1		human, liver microsomes	2 µM, pH 7.4	inhibition	8.8%
Nc1nc(N)c2nc(CNc3ccc(C(=O)N4CCC(C(=O)O)CC4)cc3)cnc2n1	luciferase		10 µM	inhibition	-18.1%
CCc1cc(/C(C)=N/OCc2ccc(C3CCCCC3)c(C(F)(F)F)c2)ccc1CN1CC(C(=O)O)C1		human, liver microsomes	100 µM, 20 min	inhibition	9.4%
COc1ccc(Oc2ccc(CN(Cc3ccccc3)Cc3cnc4nc(N)nc(N)c4n3)cc2)cc1	luciferase		10 µM	inhibition	102%
N=C(N)N1CC=C(c2coc(C(=O)Nc3ccc(C4=CCN(C(=N)N)CC4)c(F)c3)c2)CC1		liver microsomes	10 µM	inhibition	2.2%
